Measured values from different studies.
Compare with care: the assays were run in different laboratories. pIC50: −log10 of the molar value.
SCN5A: Sodium channel protein type 5 subunit alpha (SCN5A, Homo sapiens, UniProt Q14524)
ALK: ALK tyrosine kinase receptor (ALK, Homo sapiens, UniProt Q9UM73)
CCR2: C-C chemokine receptor type 2 (CCR2, Homo sapiens, UniProt P41597)
CTSB: Cathepsin B (CTSB, Homo sapiens, UniProt P07858)
SIRT6: NAD-dependent protein deacylase sirtuin-6 (SIRT6, Homo sapiens, UniProt Q8N6T7)
FASN: Fatty acid synthase (FASN, Gallus gallus, UniProt P12276)
TEK: Angiopoietin-1 receptor (TEK, Homo sapiens, UniProt Q02763)
CCR5: C-C chemokine receptor type 5 (CCR5, Homo sapiens, UniProt P51681)
SLC47A1: Multidrug and toxin extrusion protein 1 (SLC47A1, Homo sapiens, UniProt Q96FL8)

CCn1c(-c2nc3cc(C(=O)N4CCC[C@@H](N)C4)cc(OC)c3n2C)cc2cccnc21 — pIC50 (SCN5A; ion current, inhibitor): 4.30
COc1ccc(-c2ccc3[nH]c4ncc(-c5cccc(N)c5)cc4c3c2)cc1 — pIC50 (ALK; enzyme activity, inhibitor, ELISA): < 5.00
CN(Cc1ccc(NC(=O)C2=Cc3cc(-c4ccc(OCCCCCO)cc4)ccc3CCC2)cc1)C1CCOCC1 — pIC50 (CCR2; ligand displacement, radioligand; cell membranes): 6.49
COc1cc(/C=N/n2c(C)nc3ccc(C)cc3c2=O)cc([N+](=O)[O-])c1O — pIC50 (CTSB; enzyme activity, inhibitor): 3.97
CCc1nc[nH]c1-c1ccnc(Nc2ccc(N3CCOCC3)cc2)c1 — pIC50 (Mitogen-activated protein kinase 10 (MAPK10, Homo sapiens, UniProt P53779); enzyme activity, inhibitor, ELISA): 5.92
NCc1cccc(C(=O)NOCc2ccc(C(F)(F)F)cc2)c1 — pIC50 (SIRT6; enzyme activity, inhibitor, fluorescence): 4.38
Cc1cccc(-c2cc(C)n[nH]2)c1 — pIC50 (ALK; enzyme activity, inhibitor, TR-FRET): 3.64
C=C(C)[C@H](CCC(C)(C)O)Cc1c(O)cc(OC)c2c1O[C@H](c1ccc(O)cc1O)CC2=O — pIC50 (FASN; enzyme activity, inhibitor, radiometric): 4.01
CCn1ncc2c1-c1cnc(N)c(c1)O[C@H](C)c1cc(F)ccc1-c1nn(C)nc1C2 — pIC50 (TEK; enzyme activity, inhibitor, radiometric): 6.55
O=C(Nc1ccn(Cc2ccc(O)cc2C(F)(F)F)n1)c1c(F)cccc1F — pIC50 (SCN5A; ion current, inhibitor): < 5.00
CCc1ccc(/C=N/n2c(C)nc3ccc(C)cc3c2=O)s1 — pIC50 (CTSB; enzyme activity, inhibitor): 3.93
O=C(Oc1cc(O)cc2c1C[C@@H](OC(=O)c1cc(O)c(O)c(O)c1)[C@@H](c1cc(O)c(O)c(O)c1)O2)c1cc(O)c(O)c(O)c1 — pIC50 (Receptor-type tyrosine-protein phosphatase C (PTPRC, Homo sapiens, UniProt P08575); enzyme activity, inhibitor, fluorescence): 6.30
NC(=O)c1ccc(C(=O)NOCc2ccc(Sc3ccc(Cl)cc3)c(C(F)(F)F)c2)cc1 — pIC50 (SIRT6; enzyme activity, inhibitor, fluorescence): 5.82
C=C(C)[C@H](CC=C(C)C)Cc1c(O)cc(O)c2c1O[C@H](c1ccccc1O)CC2=O — pIC50 (FASN; enzyme activity, inhibitor, radiometric): 5.07
NC(=S)c1ccc(C(=O)NOCc2ccc(C(F)(F)F)cc2)cc1 — pIC50 (SIRT6; enzyme activity, inhibitor, fluorescence): 5.69
COC(=O)[C@@]1(c2ccc(F)cc2F)C[C@@H]1Oc1ccc(C#N)cc1-c1cc(C)[nH]n1 (racemic) — pIC50 (ALK; enzyme activity, inhibitor, TR-FRET): 7.39
C/C(=C\C(=O)OCCCCCCCCC(=O)O)C[C@@H]1OC[C@H](C[C@@H]2O[C@H]2[C@@H](C)[C@H](C)O)[C@@H](O)[C@H]1O — pIC50 (CCR5; calcium signal, antagonist): 4.97
CN(Cc1ccc(NC(=O)C2=Cc3cc(-c4ccc(OCCCF)cc4)ccc3CCC2)cc1)C1CCOCC1 — pIC50 (CCR5; ligand displacement, radioligand; cell membranes): 5.57
c1ccc(Nc2ccc3c(n2)[nH]c2ccccc23)cc1 — pIC50 (ALK; enzyme activity, inhibitor, ELISA): < 5.00
CC(C)c1ccc(NC(=O)CCc2nc(O)c3c4c(sc3n2)CCC4)cc1 — pIC50 (Pantothenate kinase 1 (Homo sapiens, UniProt Q8TE04); enzyme activity, inhibitor, ATP luminescence): 7.70
N[C@@H](CC(=O)N1CCN(C(c2ccc(F)cc2)c2ccc(F)cc2)CC1)C(=O)N1Cc2ccccc2C1 — pIC50 (Dipeptidyl peptidase 9 (DPP9, Homo sapiens, UniProt Q86TI2); enzyme activity, inhibitor): 6.49
CC(C)(C)Nc1nc(N)c(C(=O)c2ccc(Cl)cc2)s1 — pIC50 (Cyclin-dependent kinase 2 (CDK2, Homo sapiens, UniProt P24941); enzyme activity, inhibitor, mobility shift): 5.31
Nc1ncc2c(n1)-c1c([nH]c3ccc(-c4ccc(F)cc4)cc13)CCC2 — pIC50 (Myosin light chain kinase family member 4 (MYLK4, Homo sapiens, UniProt Q86YV6); enzyme activity, inhibitor, radiometric): 7.46
NC(=O)c1ccc(C(=O)NOCc2ccc(Sc3cc(F)cc(F)c3)c(C(F)(F)F)c2)cc1 — pIC50 (SIRT6; enzyme activity, inhibitor, fluorescence): 5.89
Nc1nonc1-n1cc(C(=O)N/N=C/c2cccc(O)c2O)nn1 — pIC50 (SIRT6; enzyme activity, inhibitor, fluorescence): 4.86
NC(=O)c1ccc(C(=O)NOCc2ccc(Sc3ccccc3)cc2)cc1 — pIC50 (SIRT6; enzyme activity, inhibitor, fluorescence): 5.75
Cc1cnc(-c2ccc(-c3ccc(NC(=O)Nc4c(F)cc(F)cc4F)cc3F)c3c2C(=O)NC3)[nH]1 — pIC50 (Vascular endothelial growth factor receptor 3 (FLT4, Homo sapiens, UniProt P35916); enzyme activity, inhibitor): 7.06
C[C@@H]1CCO[C@H]2Cn3cc(C(=O)NCc4ccc(F)cc4F)c(=O)c(O)c3C(=O)N12 — pIC50 (SLC47A1; transporter uptake, inhibitor, radiometric; HEK293; 5 min, pH 8.5): 5.20
O=c1cc(-c2ccccc2)oc2c1ccc1ccccc12 — pIC50 (Cyclin-dependent kinase 2, with cyclin E1 (CDK2, Homo sapiens, UniProt P24941); enzyme activity, inhibitor, ADP detection): < 4.00
Cc1nc2ccccc2c(=O)n1NC(=O)CSc1nc2ccccc2c(=O)n1-c1ccccc1 — pIC50 (CTSB; enzyme activity, inhibitor): 4.20
CCCC#Cc1ccc2c(n1)[nH]c1ccccc12 — pIC50 (ALK; enzyme activity, inhibitor, ELISA): < 5.00
NC(=O)c1ccc(C(=O)NOCc2cc(Cl)cc(Cl)c2)cc1 — pIC50 (SIRT6; enzyme activity, inhibitor, fluorescence): 5.53
COc1ccc2c(Oc3ccc4c(C(=O)Nc5ccccc5N)cccc4c3)ccnc2c1 — pIC50 (Tyrosine-protein kinase Fyn (FYN, Homo sapiens, UniProt P06241); enzyme activity, inhibitor): < 6.30
NC(=O)c1ccc[n+]([C@@H]2O[C@H](COP(=O)([O-])OP(=O)(O)OC[C@H]3O[C@@H](n4cnc5c(N)ncnc54)[C@H](O)[C@@H]3O)[C@@H](O)[C@H]2O)c1 — pIC50 (Protein mono-ADP-ribosyltransferase PARP14 (PARP14, Homo sapiens, UniProt Q460N5); enzyme activity, inhibitor): 3.96
CN(C)CCC=C1c2ccccc2CCc2ccccc21 — pIC50 (SLC47A1; transporter uptake, inhibitor, radiometric; HEK293; 5 min): 4.53
Cc1cc(-c2cc(C#N)ccc2O[C@H]2C[C@H]2c2ccc(F)cc2F)n[nH]1 — pIC50 (ALK; enzyme activity, inhibitor, TR-FRET): 7.10
CN(Cc1ccc(NC(=O)C2=Cc3cc(-c4ccc(OCCCO)cc4)ccc3CCC2)cc1)C1CCOCC1 — pIC50 (CCR2; calcium signal, antagonist): 7.35
CSc1ccc(/C=C2/C(C)=C(CC(=O)O)c3cc(F)ccc32)cc1 — pIC50 (Dual specificity calcium/calmodulin-dependent 3',5'-cyclic nucleotide phosphodiesterase 1A (PDE1A, Homo sapiens, UniProt P54750); enzyme activity, inhibitor): < 4.00
CCOC(F)(F)c1nnc2cnc(-c3cnc(OCC(F)(F)F)c(F)c3)cn12 — pIC50 (SCN5A; ion current, inhibitor, patch clamp): 6.00
COC[C@]1(c2ccc(F)cc2F)C[C@H]1Oc1ccc(C#N)cc1-c1cc(C)[nH]n1 (racemic) — pIC50 (ALK; phosphorylation in cells, inhibitor, ELISA): 6.05
CCS(=O)(=O)N1CC(CC#N)(n2cc(-c3ncnc4[nH]ccc34)cn2)C1 — pIC50 (SLC47A1; transporter uptake, inhibitor, radiometric; 2 min): 4.12
Cc1cc(-c2cc(C#N)ccc2O[C@@H]2C[C@]2(CN(C)C)c2ccc(F)cc2F)n[nH]1 (racemic) — pIC50 (ALK; enzyme activity, inhibitor, TR-FRET): 6.96
NC(=O)c1ccc(C(=O)NOCc2ccc(C(F)(F)F)c(Cl)c2)cc1 — pIC50 (SIRT6; enzyme activity, inhibitor, fluorescence): 5.70
Cc1ccc(C(=O)Nc2ccc(Oc3cc4cnn(C)c4cc3-c3cn[nH]c3)c(F)c2)c(=O)n1-c1ccc(F)cc1 — pIC50 (TEK; cell growth or viability, ATP luminescence): 7.20
Nc1nonc1-n1cc(C(=O)N/N=C/c2ccccc2C(=O)O)nn1 — pIC50 (SIRT6; enzyme activity, inhibitor, fluorescence): 4.23
CNC[C@]1(c2ccc(F)cc2F)C[C@H]1Oc1ccc(C#N)cc1-c1cc(C)[nH]n1 (racemic) — pIC50 (ALK; enzyme activity, inhibitor, TR-FRET): 7.31
CN1CCN(c2ccc(Nc3ncc4cc(C#N)c(=O)n(C5CCCC5)c4n3)cc2)CC1 — pIC50 (Serine/threonine-protein kinase D3 (PRKD3, Homo sapiens, UniProt O94806); enzyme activity, inhibitor): 7.15
CN(Cc1ccc(NC(=O)C2=Cc3cc(-c4ccc(OCCCCCCCF)cc4)ccc3CCC2)cc1)C1CCOCC1 — pIC50 (CCR5; ligand displacement, radioligand; cell membranes): 5.44
NC(=O)c1ccc(C(=O)NOCc2ccc(Sc3ccc(F)cc3)c(C(F)(F)F)c2)cc1 — pIC50 (SIRT6; enzyme activity, inhibitor, fluorescence): 5.63
Nc1nonc1-n1cc(C(=O)N/N=C/c2ccco2)nn1 — pIC50 (SIRT6; enzyme activity, inhibitor, fluorescence): 4.85
